Reference: ChEMBL document CHEMBL1152741, “Discovery, design, and synthesis of anti-metastatic lead phenylmethylene hydantoins inspired by marine natural products” (Bioorg Med Chem, 2009)
Active and inactive are the calls of the source. The rule behind the calls is not given here.

Legend:
[1] = Antimetastatic activity against human PC3M cells expressing CTR assessed as reduction in migration area at 200 uM after 48 hrs by spheroid disaggregation assay; format: functional, PC-3M
Outline: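 PC-3M-CT+ cells (which secrete calcitonin and carry CTR) are formed into spheroids from 5 × 10^4/mL cells in serum-free RPMI 1640. Plates are rocked 2 days at 37°C, giving spheroids of 150–300 μm. Single spheroids are placed on ECM-coated wells in serum-free medium, with t = 0 set at 1 h. They are photographed, kept 48 h at 37°C, then fixed and Diff-Quik stained. Radial migration distance is measured by micrometer after subtracting the initial diameter. Compounds are tested at 200 μM.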

PC-3M [2] = assay: Antiinvasive activity in human PC3M cells expressing CTR assessed as change in core spheroid at => 100 uM after 48 hrs by spheroid disaggregation assay; format: functional, cell-based
PC-3M [3] = assay: Cytotoxicity against human PC3M cells assessed as cell viability up to 50 uM by MTT assay; format: functional, cell-based
[4] = Antiinvasive activity in human PC3M cells expressing CTR assessed as inhibition of calcitonin-induced cell migration after 24 hrs by spheroid disaggregation assay; format: functional, cell-based; settings: PC-3M

SMILES: O=C1NC(=O)/C(=C/c2ccc(-c3cccs3)cc2)N1
- Activity [1]: 39 um
- Activity (PC-3M [2]): inactive

SMILES: O=C1NC(=O)/C(=C/c2ccc(O)cc2)N1 [4-HYDROXYPHENYLMETHYLENE HYDANTOIN]
- Activity (PC-3M [3]): inactive
- Activity (PC-3M [2]): inactive
- EC50 [4]: 150 µM

SMILES: CCSc1ccc(/C=C2\NC(=O)NC2=O)cc1
- Activity [1]: 15.5 um
- Activity (PC-3M [2]): inactive
- EC50 [4]: 30 µM

SMILES: O=C1NC(=O)/C(=C/c2ccccc2-c2ccccc2)N1
- Activity [1]: 56 um
- Activity (PC-3M [2]): inactive

SMILES: O=C1NC(=O)/C(=C/c2cccc(-c3ccccc3)c2)N1
- Activity [1]: 76 um
- Activity (PC-3M [2]): inactive

SMILES: N#Cc1cccc(/C=C2\NC(=O)NC2=O)c1
- Activity [1]: 195 um
- Activity (PC-3M [2]): inactive

SMILES: Cc1ccc(/C=C2\NC(=O)NC2=O)c(F)c1F
- Activity [1]: 175 um
- Activity (PC-3M [2]): inactive

SMILES: O=C1NC(=O)/C(=C/c2ccccc2-c2cccs2)N1
- Activity [1]: 50 um
- Activity (PC-3M [2]): inactive
